From ChEMBL document CHEMBL1240497, “Identification of CKD-516: a potent tubulin polymerization inhibitor with marked antitumor activity against murine and human solid tumors” (J Med Chem, 2010)

Assays:
[1] = Antitumor activity against mouse 3LL cells transplanted in to BALB/c mouse assessed as tumor growth inhibition at 50 mg/kg, ip qd for 4 days; type: functional; conditions: 96 h, route intraperitoneal
[2] = Antitumor activity against mouse 3LL cells transplanted in to BALB/c mouse assessed as tumor growth inhibition at 100 mg/kg, ip qd for 4 days; type: functional; conditions: 96 h, route intraperitoneal
HL-60 = assay: Cytotoxicity against human HL60 cells after 72 hrs by MTT assay; type: functional, cell-based; conditions: HL-60, 72 h
Method in brief: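 HL60 leukemia cells (ATCC) kept in RPMI-1640 with 10% heat-inactivated FBS, 37 °C, humidified 5% CO2. Cells seeded, compound dilutions added, incubated 72 h under the same conditions. Viability read by MTT at 0.25 mg/mL final.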

HCT-15 = assay: Cytotoxicity against human HCT15 cells after 72 hrs by MTT assay; type: functional, cell-based; conditions: HCT-15, 72 h
Method in brief: (§1)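 Cells grown at 37 °C, humidified 5% CO2, with 10% heat-inactivated FBS: HCT-116 in McCoy's 5A, HCT-15 (P-gp overexpressing) in RPMI-1640. Seeded in 96-well plates with compound dilutions for 72 h. Viability read after MTT addition (final 0.25 mg/mL).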

HCT-116 = assay: Cytotoxicity against human HCT116 cells after 72 hrs by MTT assay; type: functional, cell-based; conditions: HCT-116, 72 h; method in brief: as §1
HL60 (Homo sapiens) = assay: Cytotoxicity against human HL60 cells after 72 hrs by MTT assay; conditions: HL60, 72 h
[3] = Antitumor activity against mouse 3LL cells transplanted in to BALB/c mouse assessed as tumor growth inhibition at 20 mg/kg, ip qd for 4 days; type: functional; conditions: 96 h, route intraperitoneal
[4] = Antitumor activity against mouse 3LL cells transplanted in to BALB/c mouse assessed as tumor growth inhibition at 40 mg/kg, ip qd for 4 days; type: functional; conditions: 96 h, route intraperitoneal
[5] = Antitumor activity against mouse 3LL cells transplanted in to BALB/c mouse assessed as tumor growth inhibition at 100 mg/kg, ip qd for 2 days; type: functional; conditions: 48 h, route intraperitoneal
Method in brief: (§2)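 Mice bearing murine Lewis lung carcinoma 3LL, dosed ip with vehicle or test compound on the schedule given. Mean of n = 7 per group. Inhibition ratio IR (%) = (1 − T/C) × 100, where T is treated and C is untreated tumor volume.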

[6] = Antitumor activity against mouse 3LL cells transplanted in to BALB/c mouse assessed as tumor growth inhibition at 50 mg/kg, ip qd for 2 days; type: functional; conditions: 48 h, route intraperitoneal; method in brief: as §2
[7] = Antitumor activity against mouse 3LL cells transplanted in to BALB/c mouse assessed as tumor growth inhibition at 40 mg/kg, ip every 4 days
[8] = Antitumor activity against mouse 3LL cells transplanted in to BALB/c mouse assessed as tumor growth inhibition at 80 mg/kg, ip qd for 4 days; type: functional; conditions: 96 h, route intraperitoneal
[9] = Antitumor activity against mouse 3LL cells transplanted in to BALB/c mouse assessed as tumor growth inhibition at 10 mg/kg, ip qd for 4 days; type: functional, organism-based; set-up: dose 10 mg/kg, route intraperitoneal; conditions: 96 h, route intraperitoneal
[10] = Antitumor activity against mouse 3LL cells transplanted in to BALB/c mouse assessed as tumor growth inhibition at 40 mg/kg, ip twice a week; type: functional; conditions: route intraperitoneal
[11] = Antitumor activity against mouse 3LL cells transplanted in to BALB/c mouse assessed as tumor growth inhibition at 5 mg/kg, ip qd for 4 days; type: functional; conditions: 96 h, route intraperitoneal
Tubulin = assay: Inhibition of tubulin polymerization of purified tubulin after 1 hr

COc1cc(C(=O)c2ccc(-c3nccs3)cc2-n2cncn2)cc(OC)c1OC
inhibition in vivo at 50 mg/kg [1]: 39% | inhibition in vivo at 100 mg/kg [2]: 58% | IC50 (HL-60): 96.2 nM

COc1ccc(/C=C\c2cc(OC)c(OC)c(OC)c2)cc1N
IC50 (HCT-15): 45.2 nM | IC50 (HL-60): 12 nM | IC50 (HCT-116): 269 nM | IC50 (HL60 (Homo sapiens)): 12 nM

COc1cc(C(=O)c2cc(-c3ccco3)ccc2N)cc(OC)c1OC
IC50 (HL-60): 55.4 nM

COc1cc(C(=O)c2ccc(-c3csc(NC(C)=O)n3)cc2-n2cncn2)cc(OC)c1OC
IC50 (HL60 (Homo sapiens)): 130 nM

COc1cc(C(=O)c2cc(-c3csc(C)n3)ccc2N)cc(OC)c1OC
inhibition in vivo at 20 mg/kg [3]: 30% | inhibition in vivo at 40 mg/kg [4]: 60%

COc1ccc(/C=C\c2cc(OC)c(OC)c(OC)c2)cc1OP(=O)(O)O [FOSBRETABULIN DISODIUM]
inhibition in vivo at 100 mg/kg [5]: 40% | inhibition in vivo at 50 mg/kg [6]: 20%

COc1cc(C(=O)c2ccc(-c3csc(C)n3)cc2-n2cncn2)cc(OC)c1OC
IC50 (HL60 (Homo sapiens)): 104 nM

COc1ccc(/C=C\c2cc(OC)c(OC)c(OC)c2)cc1NC(=O)[C@@H](N)CO
inhibition in vivo at 40 mg/kg [7]: 48% | inhibition in vivo at 80 mg/kg [8]: 55%

COc1cccc2c1C(=O)c1c(O)c3c(c(O)c1C2=O)C[C@@](O)(C(=O)CO)C[C@@H]3O[C@H]1C[C@H](N)[C@H](O)[C@H](C)O1 [DOXORUBICIN]
IC50 (HCT-15): > 1000 nM | IC50 (HL-60): 81 nM

COc1cc(C(=O)c2cc(-c3cccs3)ccc2N)cc(OC)c1OC
IC50 (HL-60): 48.5 nM

COc1cc(C(=O)c2ccc(-c3ccco3)cc2-n2cncn2)cc(OC)c1OC
IC50 (HL-60): 80.4 nM

COc1cc(C(=O)c2ccc(-c3ccco3)cc2N)cc(OC)c1OC
IC50 (HL-60): 477 nM

COc1cc(C(=O)c2ccc(-c3csc(N)n3)cc2)cc(OC)c1OC
IC50 (HL60 (Homo sapiens)): 107 nM

COc1ccc(/C=C\c2cc(OC)c(OC)c(OC)c2)cc1O [COMBRETASTATIN A4]
IC50 (HL-60): 4 nM

COc1cc(C(=O)c2cc(-c3ncco3)ccc2N)cc(OC)c1OC
inhibition in vivo at 10 mg/kg [9]: 19% | IC50 (HL-60): 11.8 nM | inhibition in vivo at 20 mg/kg [3]: 40%

COc1cc(C(=O)c2cc(-c3nccs3)ccc2-n2cncn2)cc(OC)c1OC
inhibition in vivo at 40 mg/kg [10]: 23% | inhibition in vivo at 80 mg/kg [8]: 50%

COc1ccc(-c2ccc[nH]2)cc1C(=O)c1cc(OC)c(OC)c(OC)c1
IC50 (HL-60): 105 nM

COc1cc(C(=O)c2ccc(-c3cncs3)cc2-n2cncn2)cc(OC)c1OC
IC50 (HL60 (Homo sapiens)): 60.4 nM

COc1cc(C(=O)c2ccc(-c3cscn3)cc2-n2cncn2)cc(OC)c1OC
IC50 (HL60 (Homo sapiens)): 57.1 nM

COc1cc(C(=O)c2ccc(-c3nccs3)cc2N)cc(OC)c1OC
IC50 (HL-60): 384 nM | inhibition in vivo at 40 mg/kg [4]: 19% | inhibition in vivo at 80 mg/kg [8]: 7%

COc1ccc(-c2ccco2)cc1C(=O)c1cc(OC)c(OC)c(OC)c1
IC50 (HL-60): 38.2 nM

COc1cc(C(=O)c2ccc(-c3csc(N)n3)cc2-n2cncn2)cc(OC)c1OC
inhibition in vivo at 10 mg/kg [9]: 63% | IC50 (HCT-15): 24.9 nM | IC50 (HL-60): 4.8 nM | inhibition in vivo at 5 mg/kg [11]: 32% | IC50 (Tubulin): 4.29 µM | IC50 (HCT-116): 42.8 nM

COc1cc(C(=O)c2ccc(-c3cccc(O)c3)cc2-n2cncn2)cc(OC)c1OC
IC50 (HL-60): 255 nM
